Test [1] deals with Delta-type opioid receptor (Homo sapiens) (UniProt P41143). In words: Displacement of [3H]diprenorphine from human DOR expressed in CHO cell membranes incubated for 60 mins liquid scintillation counting assay. Particulars: Cell membrane, filed as agonist. An outline of the steps:
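Membranes from CHO cells expressing human DOR (15–20 μg) in 50 mM Tris-HCl, pH 7.4, were incubated with 0.2 nM [3H]diprenorphine and varied test concentrations for 60 min at 25 °C. Nonspecific binding was set with 1–10 μM unlabeled diprenorphine. Samples were GF/C filtered and scintillation counted.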

In the next test the target is Mu-type opioid receptor (Rattus norvegicus, UniProt P33535). The test can be described thus: Displacement of [3H]DAMGO from mu opioid receptor in rat brain membranes incubated for 45 mins by liquid scintillation counting method. The format is cell membranes, Membrane. An outline of the steps:
(§1)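 Rat brain membranes (cerebella removed; 0.3–0.5 mg protein) in 50 mM Tris-HCl, pH 7.4, were incubated 45 min at 35 °C with 1 nM [3H]DAMGO (MOR) or 0.5 nM [3H][Ile5,6]deltorphin II (DOR) plus varied test concentrations. Nonspecific binding was set with 10 μM naloxone. Samples were GF/C filtered, washed and scintillation counted. Ki was obtained by Cheng–Prusoff; duplicates, 3–4 experiments.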
(In general: Displacement assays read how much labelled ligand stays bound in the presence of the test substance.)

The target in test [2] is Delta-type opioid receptor (Rattus norvegicus, UniProt P33533). In words: Displacement of [3H][Ile5,6]deltorphin II from delta opioid receptor in rat brain membranes incubated for 45 mins by liquid scintillation counting method. The format is cell membranes, Membrane. A digest of the protocol:
as §1

In test [3] the target is Kappa-type opioid receptor (Cavia porcellus, UniProt P41144). The test can be described thus: Displacement of [3H]U69,593 from kappa opioid receptor in guinea-pig brain membranes incubated for 30 mins by liquid scintillation counting method. The format is cell membranes, Membrane. A digest of the protocol: (§2)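 Guinea-pig brain membranes (0.3–0.5 mg protein) in 50 mM Tris-HCl, pH 7.4, were incubated with 1 nM [3H]U69,593 for 30 min at 30 °C, with 10 μM naloxone defining nonspecific binding. MOR was measured on rat brain membranes with 1 nM [3H]DAMGO for 45 min at 35 °C. Samples were filtered and scintillation counted, and Ki was obtained by Cheng–Prusoff; duplicates, 3–4 experiments.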

The species entered for a further test is Rattus norvegicus. The test can be described thus: Selectivity index, ratio of Ki for displacement of [3H][Ile5,6]deltorphin II from delta opioid receptor in rat brain membranes to Ki for displacement of [3H]DAMGO from mu opioid receptor in rat brain membranes. Format: cell membranes. A digest of the protocol: as §1
A short description of test [4]: Selectivity index, ratio of Ki for displacement of [3H]U69,593 from kappa opioid receptor in guinea-pig brain membranes to Ki for displacement of [3H]DAMGO from mu opioid receptor in rat brain membranes. The format is cell membranes. A digest of the protocol:
as §2

Test [5] concerns the target Mu-type opioid receptor (Homo sapiens) (UniProt P35372). In words: Agonist activity at human MOR expressed in CHO cell membranes incubated for 60 mins scintillation counting assay relative to DAMGO. Particulars: Cell membrane. A digest of the protocol:
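CHO-hMOR or CHO-hKOR membranes (5–10 μg) were incubated 60 min at 25 °C in HEPES/MgCl2/NaCl buffer, pH 7.4, with 0.05 nM [35S]GTPγS, 10 μM GDP and varied test concentrations. Nonspecific binding was set with 10 μM GTPγS. Samples were filtered and scintillation counted. % stimulation was taken from concentration–response curves relative to the full agonist (DAMGO for MOR, U69,593 for KOR). Duplicates, 3–4 experiments.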

Test [6] relates to Mus musculus. The test can be described thus: Antinociceptive activity in CD1 mouse assessed as inhibition of the writhing response at 200 ug/kg, sc and co-administered with 1 mg/kg naloxone methiodide and measured after 30 mins post dose by acetic acid-induced writhing assay. Format: functional, organism-based. Particulars: dose 200.0 µg/kg. A digest of the protocol: (§3)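 Male CD1 mice (30–35 g) received the agonist sc in saline (10 μL/g) together with sc naloxone methiodide 1 mg/kg. At 25 min, 0.6% acetic acid was given ip, and writhes were counted over a 10 min observation period (30 min post-dose). Results were expressed as mean writhes versus saline control and agonist-alone groups; n = 6–7 mice per group; ANOVA with Tukey post hoc.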
For orientation: An intraperitoneal irritant provokes the stretching counted in writhing tests.

In test [7] the test system is Mus musculus. In words: Antinociceptive activity in CD1 mouse assessed as inhibition of the writhing response at 50 ug/kg, sc and co-administered with 1 mg/kg naloxone methiodide and measured after 30 mins post dose by acetic acid-induced writhing assay. Format: functional, organism-based. Particulars: dose 50.0 µg/kg. An outline of the steps: as §3
Test [8] has as its system Mus musculus. The test can be described thus: Antinociceptive activity in sc dosed CD1 mouse assessed as inhibition of the writhing response after 30 mins post dose by acetic acid-induced writhing assay. The format is functional. Particulars: 0.5 h.

Activity calls are given as the source filed them. The calls are words filed in the database; no cut-off is given here.

Mu-type opioid receptor (Homo sapiens), sequence (P35372 whole entry): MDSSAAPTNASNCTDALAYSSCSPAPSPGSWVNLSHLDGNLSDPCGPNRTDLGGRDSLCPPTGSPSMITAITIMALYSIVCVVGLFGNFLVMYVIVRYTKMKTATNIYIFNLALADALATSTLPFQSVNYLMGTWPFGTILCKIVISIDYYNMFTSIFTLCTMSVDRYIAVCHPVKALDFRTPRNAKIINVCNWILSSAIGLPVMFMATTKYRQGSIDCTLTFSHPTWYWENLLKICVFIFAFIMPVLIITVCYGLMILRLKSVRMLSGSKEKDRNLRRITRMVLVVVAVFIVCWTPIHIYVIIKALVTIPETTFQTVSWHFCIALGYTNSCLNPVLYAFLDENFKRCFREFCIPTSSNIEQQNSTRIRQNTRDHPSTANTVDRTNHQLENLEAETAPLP
Kappa-type opioid receptor, sequence (P41144 whole entry): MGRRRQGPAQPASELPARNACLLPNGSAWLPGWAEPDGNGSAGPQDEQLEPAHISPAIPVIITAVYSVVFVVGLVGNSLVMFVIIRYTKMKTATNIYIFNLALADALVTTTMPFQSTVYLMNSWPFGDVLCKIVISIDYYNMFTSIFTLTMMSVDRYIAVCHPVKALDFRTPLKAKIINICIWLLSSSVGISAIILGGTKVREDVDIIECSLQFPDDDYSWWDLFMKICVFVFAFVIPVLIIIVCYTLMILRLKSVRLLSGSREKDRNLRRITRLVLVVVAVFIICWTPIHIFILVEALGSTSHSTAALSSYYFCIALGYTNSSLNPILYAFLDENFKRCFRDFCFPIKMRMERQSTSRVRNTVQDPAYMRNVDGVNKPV
Delta-type opioid receptor (Homo sapiens), sequence (P41143 whole entry): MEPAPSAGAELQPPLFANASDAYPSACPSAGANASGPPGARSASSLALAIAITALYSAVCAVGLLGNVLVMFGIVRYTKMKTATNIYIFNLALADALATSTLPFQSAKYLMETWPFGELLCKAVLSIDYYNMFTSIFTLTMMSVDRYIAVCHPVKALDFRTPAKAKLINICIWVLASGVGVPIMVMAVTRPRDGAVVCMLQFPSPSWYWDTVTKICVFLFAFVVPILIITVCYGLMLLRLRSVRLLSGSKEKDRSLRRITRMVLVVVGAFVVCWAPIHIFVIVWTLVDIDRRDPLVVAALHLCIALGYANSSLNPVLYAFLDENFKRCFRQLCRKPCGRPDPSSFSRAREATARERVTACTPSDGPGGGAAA
Mu-type opioid receptor, sequence (P33535 whole entry): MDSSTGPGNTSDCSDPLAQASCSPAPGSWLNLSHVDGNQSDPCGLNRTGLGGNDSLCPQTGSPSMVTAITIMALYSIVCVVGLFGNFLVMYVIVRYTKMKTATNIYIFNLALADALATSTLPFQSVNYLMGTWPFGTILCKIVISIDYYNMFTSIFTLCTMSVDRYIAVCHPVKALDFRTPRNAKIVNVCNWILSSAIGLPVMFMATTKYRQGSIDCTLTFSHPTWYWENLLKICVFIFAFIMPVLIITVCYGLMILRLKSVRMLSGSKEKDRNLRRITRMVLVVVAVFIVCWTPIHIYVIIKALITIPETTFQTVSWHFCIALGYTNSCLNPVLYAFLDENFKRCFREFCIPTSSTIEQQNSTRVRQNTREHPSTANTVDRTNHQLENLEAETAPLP
Delta-type opioid receptor, sequence (P33533 whole entry): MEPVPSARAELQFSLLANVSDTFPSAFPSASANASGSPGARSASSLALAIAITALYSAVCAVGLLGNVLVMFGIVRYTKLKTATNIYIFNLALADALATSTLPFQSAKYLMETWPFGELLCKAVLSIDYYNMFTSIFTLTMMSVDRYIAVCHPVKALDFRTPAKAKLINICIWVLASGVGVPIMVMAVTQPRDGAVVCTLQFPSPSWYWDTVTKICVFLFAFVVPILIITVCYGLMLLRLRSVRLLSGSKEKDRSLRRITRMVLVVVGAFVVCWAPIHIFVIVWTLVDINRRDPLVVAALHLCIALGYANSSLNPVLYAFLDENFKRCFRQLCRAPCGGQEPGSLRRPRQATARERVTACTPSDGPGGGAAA

As to `CO[C@@]12CC[C@@H](N[C@@H](Cc3ccccc3)C(=O)O)[C@@H]3Oc4c(O)ccc5c4[C@@]31CCN(C)[C@@H]2C5`, in test [1], the outcome was Active. Besides, the Ki is 2.58 nM at Mu-type opioid receptor, 1.03 nM in test [2] and 151 nM in test [3]. The Ratio Ki in the test filed under Rattus norvegicus turned out to be 0.4; in test [4], 59.

`CO[C@@]12CC[C@H](N[C@@H](Cc3ccccc3)C(=O)O)[C@@H]3Oc4c(O)ccc5c4[C@@]31CCN(C)[C@@H]2C5`: in test [1], the outcome was Active. Also, the Ki stood at 0.95 nM on Mu-type opioid receptor and 28.5 nM in test [3]. Moreover, the Ratio Ki in the test listed under Rattus norvegicus came to 3.9; in [4], 30.

Take `CO[C@@]12CC[C@@H](N[C@@H](CC(=O)O)C(=O)O)[C@@H]3Oc4c(O)ccc5c4[C@@]31CCN(C)[C@@H]2C5`: the result in [1] was Active. In addition, the values for the Ratio Ki (in the test filed under Rattus norvegicus; in test [4]) were 6.6 and 103, respectively. This compound also came in with an Activity in [5] (filed as agonist) of 74%.

For the compound `CO[C@@]12CC[C@@H](N[C@H](Cc3ccccc3)C(=O)O)[C@@H]3Oc4c(O)ccc5c4[C@@]31CCN(C)[C@@H]2C5`, the outcome in test [1] was Active. Further, the values for the Ratio Ki (in the test listed under Rattus norvegicus; in [4]) were 0.9 and 109, respectively. In test [5] (filed as agonist), this compound yielded an Activity of 78%.

As for `CO[C@@]12CC[C@@H](N[C@H](C(=O)N[C@@H](Cc3ccc(O)cc3)C(=O)O)C(C)C)[C@@H]3Oc4c(O)ccc5c4[C@@]31CCN(C)[C@@H]2C5`, in test [1], the result was Active. The Ratio Ki in the test filed under Rattus norvegicus amounted to 3.1. Also, the Activity in test [5] (filed as partial agonist) was found to be 73%.

For `CO[C@@]12CC[C@@H](NCC(=O)NCC(=O)O)[C@@H]3Oc4c(O)ccc5c4[C@@]31CCN(C)[C@@H]2C5`, the result in test [1] was Active. Moreover, the Ratio Ki stood at 1.6 in the test listed under Rattus norvegicus and 44 in test [4]. Further, the result with Mus musculus [6] was inactive.

Consider `CO[C@@]12CC[C@@H](N[C@@H](CCCCN)C(=O)O)[C@@H]3Oc4c(O)ccc5c4[C@@]31CCN(C)[C@@H]2C5`, for which, in test [1], the result was Active. Moreover, the Ratio Ki amounted to 6.3 in the test listed under Rattus norvegicus and 64 in test [4]. For the same compound, the result with Mus musculus [7] was inactive.

`CO[C@@]12CC[C@H](N[C@H](Cc3ccccc3)C(=O)O)[C@@H]3Oc4c(O)ccc5c4[C@@]31CCN(C)[C@@H]2C5`: the result in test [1] was Active. Further, the Ratio Ki was found to be 6 in the test listed under Rattus norvegicus and 125 in test [4]. The ED50 with Mus musculus [8] was found to be 0.0181 mg/kg.

For the compound `CN1CC[C@]23c4c5ccc(O)c4O[C@H]2[C@@H](O)C=C[C@H]3[C@H]1C5` [MORPHINE], in the test with Mus musculus [8], the ED50 stood at 0.437 mg/kg.

On to `CO[C@@]12CC[C@@H](NCCC(=O)O)[C@@H]3Oc4c(O)ccc5c4[C@@]31CCN(C)[C@@H]2C5`, for which the result in test [1] was Active. Moreover, the results for the Ratio Ki (in the test listed under Rattus norvegicus; in test [4]) were 13 and 69, respectively. Also, the Activity in test [5] (filed as agonist) turned out to be 78%.

Consider `CO[C@@]12CC[C@@H](N[C@@H](Cc3c[nH]c4ccccc34)C(=O)O)[C@@H]3Oc4c(O)ccc5c4[C@@]31CCN(C)[C@@H]2C5`, for which the result in test [1] was Active. In addition, the Ratio Ki in the test listed under Rattus norvegicus was 1.8; in test [4] it was 13. Further, the result with Mus musculus [6] was inactive.

For the compound `CC[C@H](N[C@H]1CC[C@@]2(OC)[C@H]3Cc4ccc(O)c5c4[C@@]2(CCN3C)[C@H]1O5)C(=O)O`, the outcome in test [1] was Active. The Ratio Ki in test [4] worked out at 189. Further, in the test on Mus musculus [8], the ED50 came out at 0.0175 mg/kg.

For the compound `CC[C@H](N[C@@H]1CC[C@@]2(OC)[C@H]3Cc4ccc(O)c5c4[C@@]2(CCN3C)[C@H]1O5)C(=O)O`, in [1], the outcome was Active. The Ratio Ki was found to be 0.7 in the test listed under Rattus norvegicus and 110 in test [4]. For the same compound, the Activity in [5] (filed as agonist) was determined as 83%. Moreover, the outcome in the test on Mus musculus [7] was inactive.

For `CO[C@@]12CC[C@@H](N[C@@H](C(=O)O)C(C)C)[C@@H]3Oc4c(O)ccc5c4[C@@]31CCN(C)[C@@H]2C5`, in [1], the outcome was Active. For the same compound, the Ratio Ki in the test filed under Rattus norvegicus was determined as 1.6; in test [4] it was 156. For the same compound, the median effective dose (ED50) in the test with Mus musculus [8] amounted to 0.014 mg/kg.

For `CO[C@@]12CC[C@H](NCCC(=O)O)[C@@H]3Oc4c(O)ccc5c4[C@@]31CCN(C)[C@@H]2C5`, the outcome in [1] was Active. The results for the Ratio Ki (in the test filed under Rattus norvegicus; in [4]) were 46 and 140, respectively.

In the case of `CO[C@@]12CC[C@H](N[C@H](C(=O)N[C@@H](Cc3ccc(O)cc3)C(=O)O)C(C)C)[C@@H]3Oc4c(O)ccc5c4[C@@]31CCN(C)[C@@H]2C5`, in [1], the result was Active. Also, the Ratio Ki in the test filed under Rattus norvegicus is 1.5; in test [4], 84. For the same compound, the Activity in test [5] (filed as partial agonist) is 84%.

Consider `CO[C@@]12CC[C@H](N[C@@H](CC(N)=O)C(=O)O)[C@@H]3Oc4c(O)ccc5c4[C@@]31CCN(C)[C@@H]2C5`, for which the outcome in [1] was Active. For the same compound, the Ratio Ki came out at 2.9 in the test filed under Rattus norvegicus and 63 in test [4]. Moreover, the ED50 in the test on Mus musculus [8] worked out at 0.0152 mg/kg.

`CO[C@@]12CC[C@@H](N[C@H](C(=O)O)C(C)C)[C@@H]3Oc4c(O)ccc5c4[C@@]31CCN(C)[C@@H]2C5`: the outcome in [1] was Active. The Ratio Ki in the test filed under Rattus norvegicus amounted to 1.2; in test [4] it was 100. The Activity in [5] (filed as agonist) was determined as 84%.

In the case of `CO[C@@]12CC[C@H](N[C@@H](Cc3ccc(O)cc3)C(=O)O)[C@@H]3Oc4c(O)ccc5c4[C@@]31CCN(C)[C@@H]2C5`, the result in test [1] was Active. The Ratio Ki is 2.6 in the test filed under Rattus norvegicus and 48 in test [4]. In addition, the 50% effective dose (ED50) with Mus musculus [8] is 0.0146 mg/kg.

Take `CO[C@@]12CC[C@H](N[C@@H](Cc3c[nH]c4ccccc34)C(=O)O)[C@@H]3Oc4c(O)ccc5c4[C@@]31CCN(C)[C@@H]2C5`: the outcome in test [1] was Active. The Ratio Ki turned out to be 2.8 in the test listed under Rattus norvegicus and 70 in test [4].

Turning to `CO[C@@]12CC[C@@H](N[C@H](C(=O)O)C3CCCCC3)[C@@H]3Oc4c(O)ccc5c4[C@@]31CCN(C)[C@@H]2C5`, in test [1], the result was Active. Further, the Ratio Ki in the test listed under Rattus norvegicus amounted to 0.8; in test [4] it was 71. Also, the result in the test on Mus musculus [7] was inactive.

With `CO[C@@]12CC[C@H](N[C@@H](C)C(=O)O)[C@@H]3Oc4c(O)ccc5c4[C@@]31CCN(C)[C@@H]2C5`, the result in [1] was Active. This compound also showed a Ki in test [3] of 142 nM. Also, the ED50 in the test with Mus musculus [8] amounted to 0.016 mg/kg.

For the compound `CO[C@@]12CC[C@H](N[C@@H](CC(=O)O)C(=O)O)[C@@H]3Oc4c(O)ccc5c4[C@@]31CCN(C)[C@@H]2C5`, the result in test [1] was Active. Further, the Ratio Ki in the test listed under Rattus norvegicus came out at 11; in [4], 37.

Take `CO[C@@]12CC[C@@H](N[C@@H](C)C(=O)O)[C@@H]3Oc4c(O)ccc5c4[C@@]31CCN(C)[C@@H]2C5`: in test [1], the outcome was Active. Moreover, the values for the Ki in test [2] and in [3] were 7.71 nM and 63.7 nM, respectively.

In the case of `CO[C@@]12CC[C@H](N[C@@H](C(=O)O)C(C)C)[C@@H]3Oc4c(O)ccc5c4[C@@]31CCN(C)[C@@H]2C5`, the outcome in [1] was Active. For the same compound, the Ratio Ki in the test listed under Rattus norvegicus was 1.1; in [4], 119.

By Ki is commonly meant a dissociation constant, usually derived from enzyme kinetics or from competition with a known ligand. For orientation: ED50 means the midpoint of the dose-response relation.
